Data: ChEMBL document CHEMBL4130408, “Photoactivation provides a mechanistic explanation for pan-assay interference behaviour of 2-aminopyrroles in lipoxygenase inhibition” (Eur J Med Chem, 2017)
One block for each compound: values may come before it.

Target: T1, Polyunsaturated fatty acid lipoxygenase ALOX15 (Homo sapiens) (UniProt P16050)
T1 sequence (whole entry): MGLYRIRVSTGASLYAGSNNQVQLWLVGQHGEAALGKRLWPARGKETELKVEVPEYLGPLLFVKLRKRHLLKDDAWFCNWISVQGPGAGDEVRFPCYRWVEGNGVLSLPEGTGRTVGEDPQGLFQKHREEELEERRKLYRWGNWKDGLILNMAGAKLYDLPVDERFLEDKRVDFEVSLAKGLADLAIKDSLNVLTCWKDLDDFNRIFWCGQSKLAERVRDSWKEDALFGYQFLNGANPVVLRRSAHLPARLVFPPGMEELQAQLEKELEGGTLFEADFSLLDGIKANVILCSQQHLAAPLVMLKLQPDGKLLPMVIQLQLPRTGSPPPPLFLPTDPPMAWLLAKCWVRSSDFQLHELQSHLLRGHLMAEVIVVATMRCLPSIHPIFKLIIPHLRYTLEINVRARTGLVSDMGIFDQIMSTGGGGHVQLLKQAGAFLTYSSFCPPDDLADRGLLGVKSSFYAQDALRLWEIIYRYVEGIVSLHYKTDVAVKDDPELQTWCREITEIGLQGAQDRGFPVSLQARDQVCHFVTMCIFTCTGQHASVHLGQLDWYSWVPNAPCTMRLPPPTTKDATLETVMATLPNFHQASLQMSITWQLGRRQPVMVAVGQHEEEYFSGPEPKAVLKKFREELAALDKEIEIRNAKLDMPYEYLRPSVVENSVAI
Test: Inhibition of recombinant human 15-LOX-1 expressed in Escherichia coli BL21(DE3) assessed as residual activity at 50 uM using linoleic acid as substrate preincubated for 10 mins followed by substrate addition
Outline: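 h-15-LOX-1 (1:100 enzyme stock, 1:400 final) preincubated 10 min at room temperature with inhibitor in 25 mM HEPES pH 7.4, then linoleic acid added to 25 µM final (inhibitor 50 µM final). 13(S)-HpODE formation read as A234 over time, rate taken from linear part within first 16 min; no-inhibitor = 100%, no-enzyme = 0%. Triplicate.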

SMILES: Nc1[nH]c(C(=O)c2ccccc2)c(-c2ccc(Cl)cc2)c1C(=O)O
Activity: 87.9%

SMILES: COCCNC(=O)c1c(N)[nH]c(C(=O)c2ccc(Br)cc2)c1-c1ccc(Br)cc1
Activity: 103%

SMILES: Nc1[nH]c(C(=O)c2ccc(Cl)cc2)c(-c2ccc(Br)cc2)c1C(=O)NCc1ccc(Cl)cc1Cl
Activity: 105%

SMILES: Cc1[nH]c2ccccc2c1C(=O)NCc1ccc(CNC(=O)c2c(N)[nH]c3ccccc23)cc1
Activity: 115%

SMILES: Nc1[nH]c(C(=O)c2ccccc2)c(-c2cccnc2)c1C(=O)NC1CCCCC1
Activity: 77.5%

SMILES: Nc1[nH]c(C(=O)c2ccccc2)c(-c2ccc(C(F)(F)F)cc2)c1C(=O)NCc1ccc(Cl)cc1Cl
Activity: 74.7%

SMILES: Nc1[nH]c(C(=O)c2ccccc2)c(-c2ccc(Br)cc2)c1C(=O)NC1CC1
Activity: 94.3%

SMILES: Nc1[nH]c(C(=O)c2ccc(Br)cc2)c(-c2ccccn2)c1C(=O)NCCc1c[nH]c2ccccc12
Activity: 42%

SMILES: Cc1ccc(-c2c(C(=O)c3ccccc3)[nH]c(N)c2C(=O)NCc2ccc(Cl)cc2)cc1
Activity: 94.4%

SMILES: Nc1[nH]c(C(=O)c2ccc(Br)cc2)c(-c2ccc(Br)cc2)c1C(=O)NCCc1c[nH]c2ccccc12
Activity: 30.6%

SMILES: Nc1[nH]c(C(=O)c2ccccc2)c(-c2ccc(O)cc2)c1C(=O)NCCc1c[nH]c2ccccc12
Activity: 53.3%

SMILES: Nc1[nH]c(C(=O)c2ccc(Br)cc2)c(-c2c(F)cccc2F)c1C(=O)NCCc1c[nH]c2ccccc12
Activity: 69.3%

SMILES: Nc1[nH]c2cc(Cl)ccc2c1C(=O)NCCc1ccc(Cl)cc1
Activity: 80.2%

SMILES: Nc1[nH]c(C(=O)c2ccccc2)c(-c2ccc(Br)cc2)c1C(=O)N1CCN(CCO)CC1
Activity: 100%

SMILES: Nc1[nH]c(C(=O)c2ccc(Br)cc2)c(-c2ccncc2)c1C(=O)NCCc1c[nH]c2ccccc12
Activity: 86.1%

SMILES: Cc1cc(C)cc(-c2c(C(=O)c3ccc(Br)cc3)[nH]c(N)c2C(=O)NCc2ccc(Cl)cc2)c1
Activity: 98.5%

SMILES: Nc1[nH]c(C(=O)c2ccccc2)c(-c2ccc(Cl)cc2)c1C(=O)NCc1ccco1
Activity: 88.8%

SMILES: NC(=O)c1c(N)[nH]c(C(=O)c2ccccc2)c1-c1ccccc1Cl
Activity: 114%

SMILES: CC(C)(C)C(=O)c1c(N)[nH]c(C(=O)c2ccccc2)c1-c1ccc(Cl)cc1
Activity: 94.5%

SMILES: CC(C)(C)C(=O)c1c(N)[nH]c(C(=O)c2ccccc2)c1-c1ccc(Br)cc1
Activity: 87.2%

SMILES: Nc1[nH]c(C(=O)c2ccccc2)c(-c2ccc(Br)cc2)c1C(=O)NCCc1c[nH]c2ccccc12
Activity: 73.5%

SMILES: Nc1[nH]c(C(=O)c2ccccc2)c(-c2ccc(F)cc2)c1C(=O)Cc1ccccc1
Activity: 75.1%

The next lines start with the values.

Activity: 91.2%
SMILES: Nc1[nH]c(C(=O)c2ccc(Br)cc2)c(-c2ccc(Br)cc2)c1C(=O)NCc1ccc(-c2ccccc2)cc1

Activity: 107%
SMILES: Nc1[nH]c2cc(Cl)ccc2c1C(=O)N1CCOCC1

Activity: 91.9%
SMILES: CC(C)(C)C(=O)c1c(N)[nH]c(C(=O)c2ccccc2)c1-c1c(F)cccc1F

Activity: 73.9%
SMILES: Nc1[nH]c(C(=O)c2ccccc2)c(-c2ccc(Cl)cc2)c1C(=O)c1c[nH]c2ccccc12

Activity: 63.8%
SMILES: COc1ccc(-c2c(C(=O)c3ccc(Br)cc3)[nH]c(N)c2C(=O)NCCc2c[nH]c3ccccc23)cc1OC

Activity: 40.1%
SMILES: COc1ccc(C(=O)c2[nH]c(N)c(C(=O)NCCc3c[nH]c4ccccc34)c2-c2ccc(Br)cc2)cc1

Activity: 29.7%
SMILES: Cc1[nH]c2ccccc2c1C(=O)c1c(N)[nH]c(C(=O)c2ccc(Br)cc2)c1-c1ccc(Br)cc1

Activity: 76.5%
SMILES: Nc1[nH]c(C(=O)c2ccccc2)c(-c2ccc(Cl)cc2Cl)c1C(=O)NCCC1=CCCCC1

Activity: 71.3%
SMILES: COc1ccc(C(=O)c2[nH]c(N)c(C(=O)NCCc3c[nH]c4ccccc34)c2-c2c(F)cccc2Cl)cc1

Activity: 117%
SMILES: COc1ccc(-c2c(C(=O)c3ccccc3)[nH]c(N)c2C(N)=O)cc1OC

Activity: 71%
SMILES: Nc1[nH]c(C(=O)c2ccc(Br)cc2)c(-c2ccccc2Cl)c1C(=O)NCCc1c[nH]c2ccccc12

Activity: 52.6%
SMILES: Nc1[nH]c(C(=O)c2ccccc2)c(-c2cccc(C(F)(F)F)c2)c1C(=O)NCCc1c[nH]c2ccccc12

Activity: 75.6%
SMILES: COCCNC(=O)c1c(N)[nH]c(C(=O)c2ccc(Br)cc2)c1-c1cccc2ccc(OC)cc12
